Measured values as given in ChEMBL document CHEMBL3352338, “Development and biological evaluation of potent and selective c-KIT(D816V) inhibitors” (J Med Chem, 2014).

Experiments:
[1] = molecular target: Serine/threonine-protein kinase B-raf (Homo sapiens) (UniProt P15056); test: Inhibition of BRAF (unknown origin) at 1 uM by KINOMEscanning assay relative to control; values are per cent of control
[2] = molecular target: 5'-AMP-activated protein kinase catalytic subunit alpha-2 (Homo sapiens) (UniProt P54646); test: Inhibition of AMPKalpha 2 (unknown origin) at 1 uM by KINOMEscanning assay relative to control; values are per cent of control
[3] = molecular target: Tyrosine-protein kinase JAK1 (Homo sapiens) (UniProt P23458); test: Inhibition of JAK1 (unknown origin) at 1 uM by KINOMEscanning assay relative to control; values are per cent of control
[4] = molecular target: Cyclin-dependent kinase 19 (Homo sapiens) (UniProt Q9BWU1); test: Inhibition of CDK11 (unknown origin) at 1 uM by KINOMEscanning assay relative to control; values are per cent of control
[5] = molecular target: Receptor-type tyrosine-protein kinase FLT3 (Homo sapiens) (UniProt P36888); test: Inhibition of FLT3 (unknown origin) at 1 uM by KINOMEscanning assay relative to control; values are per cent of control
[6] = tested on: Serine/threonine-protein kinase B-raf (Homo sapiens), P15056 [V600E]; test: Inhibition of BRAF V600E mutant (unknown origin) at 1 uM by KINOMEscanning assay relative to control; values are per cent of control
[7] = molecular target: 5'-AMP-activated protein kinase catalytic subunit alpha-1 (Homo sapiens) (UniProt Q13131); test: Inhibition of AMPKalpha 1 (unknown origin) at 1 uM by KINOMEscanning assay relative to control; values are per cent of control
[8] = molecular target: Cyclin-dependent kinase 4 (Homo sapiens) (UniProt P11802); test: Inhibition of CDK4 (unknown origin) at 1 uM by KINOMEscanning assay relative to control; values are per cent of control
[9] = molecular target: Phosphatidylinositol 4,5-bisphosphate 3-kinase catalytic subunit alpha isoform (Homo sapiens, UniProt P42336); test: Inhibition of PI3Kalpha (unknown origin) at 1 uM by KINOMEscanning assay relative to control; values are per cent of control
[10] = Antiproliferative activity against human HMC-1.2 cells carrying V560G, D816V mutant assessed as cell growth inhibition by MTT assay; assay type: functional, cell-based
Outline: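 Cell viability by MTT assay in imatinib-resistant HMC-1.2 human mast cells (V560G, D816V), 48 h exposure across a range of concentrations.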

[11] = molecular target: Epidermal growth factor receptor (Homo sapiens) (UniProt P00533); test: Inhibition of EGFR (unknown origin) at 1 uM by KINOMEscanning assay relative to control; values are per cent of control
[12] = molecular target: T1, Serine/threonine-protein kinase 17A (Homo sapiens) (UniProt Q9UEE5); test: Inhibition of DRAK1 (unknown origin) at 1 uM by KINOMEscanning assay relative to control; values are per cent of control
T1 sequence (whole entry): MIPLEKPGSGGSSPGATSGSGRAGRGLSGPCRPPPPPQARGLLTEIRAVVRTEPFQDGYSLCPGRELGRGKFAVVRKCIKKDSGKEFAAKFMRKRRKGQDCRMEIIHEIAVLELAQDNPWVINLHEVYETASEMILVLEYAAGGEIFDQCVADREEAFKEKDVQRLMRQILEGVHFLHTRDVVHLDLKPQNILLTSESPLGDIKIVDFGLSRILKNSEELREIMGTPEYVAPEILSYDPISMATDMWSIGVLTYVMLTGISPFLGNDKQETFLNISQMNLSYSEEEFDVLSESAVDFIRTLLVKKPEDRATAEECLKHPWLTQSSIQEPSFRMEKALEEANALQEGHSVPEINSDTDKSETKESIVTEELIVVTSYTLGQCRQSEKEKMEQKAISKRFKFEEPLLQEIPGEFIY

[13] = molecular target: Glycogen synthase kinase-3 beta (Homo sapiens) (UniProt P49841); test: Inhibition of GSK3beta (unknown origin) at 1 uM by KINOMEscanning assay relative to control; values are per cent of control
[14] = molecular target: Vascular endothelial growth factor receptor 1 (Homo sapiens) (UniProt P17948); test: Inhibition of FLT1 (unknown origin) at 1 uM by KINOMEscanning assay relative to control; values are per cent of control
[15] = molecular target: Platelet-derived growth factor receptor alpha (Homo sapiens) (UniProt P16234); test: Inhibition of PDGFRalpha (unknown origin) at 1 uM by KINOMEscanning assay relative to control; values are per cent of control
[16] = molecular target: Insulin-like growth factor 1 receptor (Homo sapiens) (UniProt P08069); test: Inhibition of IGF1R (unknown origin) at 1 uM by KINOMEscanning assay relative to control; values are per cent of control
[17] = tested on: Hepatocyte growth factor receptor (Homo sapiens), P08581 [M1250T]; test: Inhibition of MET M1250T mutant (unknown origin) at 1 uM by KINOMEscanning assay relative to control; values are per cent of control
[18] = tested on: Tyrosine-protein kinase ABL1 (Homo sapiens), P00519 [T315I]; test: Inhibition of ABL T315I mutant (unknown origin) at 1 uM by KINOMEscanning assay relative to control; values are per cent of control
[19] = molecular target: ALK tyrosine kinase receptor (Homo sapiens) (UniProt Q9UM73); test: Inhibition of ALK (unknown origin) at 1 uM by KINOMEscanning assay relative to control; values are per cent of control
[20] = molecular target: Aurora kinase B (Homo sapiens) (UniProt Q96GD4); test: Inhibition of AURKB (unknown origin) at 1 uM by KINOMEscanning assay relative to control; values are per cent of control
[21] = molecular target: Fibroblast growth factor receptor 2 (Homo sapiens) (UniProt P21802); test: Inhibition of FGFR2 (unknown origin) at 1 uM by KINOMEscanning assay relative to control; values are per cent of control
[22] = molecular target: Mitogen-activated protein kinase 14 (Homo sapiens) (UniProt Q16539); test: Inhibition of p38alpha (unknown origin) at 1 uM by KINOMEscanning assay relative to control; values are per cent of control
[23] = molecular target: Mast/stem cell growth factor receptor Kit (Homo sapiens, UniProt P10721); test: Inhibition of wild type c-KIT (unknown origin)

Platelet-derived growth factor receptor alpha (Homo sapiens), sequence (P16234 whole entry): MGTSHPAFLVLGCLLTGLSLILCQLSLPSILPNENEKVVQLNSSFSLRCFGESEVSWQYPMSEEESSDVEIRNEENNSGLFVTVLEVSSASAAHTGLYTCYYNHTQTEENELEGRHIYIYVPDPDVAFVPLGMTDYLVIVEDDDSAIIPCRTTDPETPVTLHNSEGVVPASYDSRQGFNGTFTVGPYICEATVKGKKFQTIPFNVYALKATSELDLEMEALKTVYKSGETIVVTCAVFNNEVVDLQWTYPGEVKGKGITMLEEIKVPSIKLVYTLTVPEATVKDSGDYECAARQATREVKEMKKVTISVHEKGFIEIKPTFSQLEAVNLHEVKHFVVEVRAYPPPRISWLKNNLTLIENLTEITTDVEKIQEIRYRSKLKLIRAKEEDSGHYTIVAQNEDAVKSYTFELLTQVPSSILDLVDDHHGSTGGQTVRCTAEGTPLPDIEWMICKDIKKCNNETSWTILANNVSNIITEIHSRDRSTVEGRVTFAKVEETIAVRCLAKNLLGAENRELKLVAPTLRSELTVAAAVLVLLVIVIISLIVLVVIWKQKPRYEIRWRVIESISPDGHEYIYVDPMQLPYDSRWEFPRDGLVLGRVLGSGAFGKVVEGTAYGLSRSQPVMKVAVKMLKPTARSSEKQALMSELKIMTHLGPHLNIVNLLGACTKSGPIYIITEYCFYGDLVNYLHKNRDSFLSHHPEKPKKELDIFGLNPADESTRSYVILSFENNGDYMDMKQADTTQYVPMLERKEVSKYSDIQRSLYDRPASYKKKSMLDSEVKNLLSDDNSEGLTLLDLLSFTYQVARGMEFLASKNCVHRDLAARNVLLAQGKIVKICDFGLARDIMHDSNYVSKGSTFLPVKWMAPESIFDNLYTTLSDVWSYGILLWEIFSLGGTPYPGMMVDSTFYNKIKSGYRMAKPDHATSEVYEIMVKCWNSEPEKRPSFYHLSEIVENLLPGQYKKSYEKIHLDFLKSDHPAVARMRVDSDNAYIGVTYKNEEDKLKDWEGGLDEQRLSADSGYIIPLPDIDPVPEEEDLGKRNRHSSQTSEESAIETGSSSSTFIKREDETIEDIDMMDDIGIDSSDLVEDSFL
Cyclin-dependent kinase 4 (Homo sapiens), sequence (P11802 whole entry, canonical isoform): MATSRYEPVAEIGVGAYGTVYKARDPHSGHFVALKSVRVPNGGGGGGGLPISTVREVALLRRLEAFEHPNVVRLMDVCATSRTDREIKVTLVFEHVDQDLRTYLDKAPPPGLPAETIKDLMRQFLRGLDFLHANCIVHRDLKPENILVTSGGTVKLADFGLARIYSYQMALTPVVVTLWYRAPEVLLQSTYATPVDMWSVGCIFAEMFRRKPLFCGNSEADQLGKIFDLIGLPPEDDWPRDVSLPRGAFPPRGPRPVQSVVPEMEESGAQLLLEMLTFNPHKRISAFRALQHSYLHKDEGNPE
Vascular endothelial growth factor receptor 1 (Homo sapiens), sequence (P17948 whole entry): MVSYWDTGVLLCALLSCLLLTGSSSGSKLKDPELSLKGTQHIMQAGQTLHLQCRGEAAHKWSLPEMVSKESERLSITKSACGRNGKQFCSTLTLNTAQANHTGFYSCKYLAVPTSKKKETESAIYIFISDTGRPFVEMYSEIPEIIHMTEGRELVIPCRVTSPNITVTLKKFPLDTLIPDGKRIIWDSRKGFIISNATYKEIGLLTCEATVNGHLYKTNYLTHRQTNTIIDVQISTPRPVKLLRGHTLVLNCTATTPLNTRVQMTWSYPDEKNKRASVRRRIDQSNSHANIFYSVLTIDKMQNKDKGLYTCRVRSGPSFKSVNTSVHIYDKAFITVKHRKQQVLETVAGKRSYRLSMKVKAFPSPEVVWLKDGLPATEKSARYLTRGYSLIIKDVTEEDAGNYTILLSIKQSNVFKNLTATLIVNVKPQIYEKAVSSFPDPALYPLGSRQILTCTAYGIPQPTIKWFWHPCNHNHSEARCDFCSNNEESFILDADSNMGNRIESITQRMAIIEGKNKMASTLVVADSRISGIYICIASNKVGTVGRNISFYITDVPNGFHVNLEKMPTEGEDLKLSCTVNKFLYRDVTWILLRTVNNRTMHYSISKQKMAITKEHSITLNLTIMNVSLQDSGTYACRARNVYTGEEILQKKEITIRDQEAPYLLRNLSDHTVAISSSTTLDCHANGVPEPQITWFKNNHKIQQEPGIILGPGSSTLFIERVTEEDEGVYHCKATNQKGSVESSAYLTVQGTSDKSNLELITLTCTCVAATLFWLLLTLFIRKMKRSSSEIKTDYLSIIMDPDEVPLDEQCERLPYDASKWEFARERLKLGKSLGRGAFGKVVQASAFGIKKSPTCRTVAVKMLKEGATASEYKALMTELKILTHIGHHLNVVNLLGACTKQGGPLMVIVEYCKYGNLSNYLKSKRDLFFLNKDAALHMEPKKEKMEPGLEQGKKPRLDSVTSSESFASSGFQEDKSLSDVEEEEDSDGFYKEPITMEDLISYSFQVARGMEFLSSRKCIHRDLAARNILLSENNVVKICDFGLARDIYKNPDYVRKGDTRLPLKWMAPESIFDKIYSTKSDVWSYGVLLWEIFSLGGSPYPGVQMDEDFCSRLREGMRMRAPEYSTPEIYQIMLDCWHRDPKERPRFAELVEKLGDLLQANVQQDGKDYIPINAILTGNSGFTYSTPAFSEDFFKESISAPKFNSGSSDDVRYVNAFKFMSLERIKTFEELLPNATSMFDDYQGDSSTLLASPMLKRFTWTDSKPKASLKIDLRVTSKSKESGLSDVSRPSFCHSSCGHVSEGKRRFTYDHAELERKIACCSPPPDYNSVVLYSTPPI
Cyclin-dependent kinase 19 (Homo sapiens), sequence (Q9BWU1 whole entry): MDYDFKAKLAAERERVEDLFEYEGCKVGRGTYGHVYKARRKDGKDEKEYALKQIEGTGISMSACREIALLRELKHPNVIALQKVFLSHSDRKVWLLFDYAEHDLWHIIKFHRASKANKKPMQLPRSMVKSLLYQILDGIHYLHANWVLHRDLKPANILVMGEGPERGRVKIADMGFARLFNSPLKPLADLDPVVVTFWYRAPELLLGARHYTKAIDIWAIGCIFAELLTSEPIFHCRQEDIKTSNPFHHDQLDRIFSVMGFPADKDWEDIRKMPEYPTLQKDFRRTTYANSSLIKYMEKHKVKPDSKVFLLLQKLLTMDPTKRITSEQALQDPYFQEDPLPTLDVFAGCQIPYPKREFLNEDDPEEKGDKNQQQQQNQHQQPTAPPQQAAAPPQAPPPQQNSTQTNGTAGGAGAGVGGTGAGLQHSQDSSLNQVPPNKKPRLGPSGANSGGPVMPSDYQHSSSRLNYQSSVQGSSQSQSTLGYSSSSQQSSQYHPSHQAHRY
Phosphatidylinositol 4,5-bisphosphate 3-kinase catalytic subunit alpha isoform, sequence (P42336 whole entry, canonical isoform): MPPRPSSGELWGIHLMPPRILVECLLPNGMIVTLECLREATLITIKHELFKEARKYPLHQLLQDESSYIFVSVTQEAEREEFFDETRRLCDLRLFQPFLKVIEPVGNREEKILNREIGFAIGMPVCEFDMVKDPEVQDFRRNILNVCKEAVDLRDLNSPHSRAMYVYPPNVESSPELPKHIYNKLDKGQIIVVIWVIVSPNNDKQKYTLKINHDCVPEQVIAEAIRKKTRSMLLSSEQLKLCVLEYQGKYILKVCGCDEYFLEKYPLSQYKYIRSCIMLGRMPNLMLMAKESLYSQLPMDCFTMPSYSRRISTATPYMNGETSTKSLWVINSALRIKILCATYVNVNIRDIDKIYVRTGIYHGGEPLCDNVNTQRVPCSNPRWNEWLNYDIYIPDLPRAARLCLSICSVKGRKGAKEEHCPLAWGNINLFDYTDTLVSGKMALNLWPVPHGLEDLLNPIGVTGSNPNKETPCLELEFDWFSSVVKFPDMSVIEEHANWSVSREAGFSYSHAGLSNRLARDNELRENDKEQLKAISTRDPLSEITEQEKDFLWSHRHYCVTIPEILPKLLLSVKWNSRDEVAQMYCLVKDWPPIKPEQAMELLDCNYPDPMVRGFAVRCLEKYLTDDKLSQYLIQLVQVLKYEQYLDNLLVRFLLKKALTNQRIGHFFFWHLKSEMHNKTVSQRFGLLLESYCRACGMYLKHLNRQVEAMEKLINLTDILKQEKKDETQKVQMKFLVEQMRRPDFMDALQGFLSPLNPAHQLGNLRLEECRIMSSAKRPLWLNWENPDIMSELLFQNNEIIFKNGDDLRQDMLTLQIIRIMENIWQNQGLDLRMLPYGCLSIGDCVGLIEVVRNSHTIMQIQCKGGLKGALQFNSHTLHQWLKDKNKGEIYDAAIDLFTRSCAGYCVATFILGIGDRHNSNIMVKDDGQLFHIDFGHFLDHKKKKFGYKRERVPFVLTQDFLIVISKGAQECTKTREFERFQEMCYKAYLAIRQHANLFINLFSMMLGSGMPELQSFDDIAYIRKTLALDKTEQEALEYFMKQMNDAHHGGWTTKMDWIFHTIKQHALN
5'-AMP-activated protein kinase catalytic subunit alpha-1 (Homo sapiens), sequence (Q13131 whole entry, looked up): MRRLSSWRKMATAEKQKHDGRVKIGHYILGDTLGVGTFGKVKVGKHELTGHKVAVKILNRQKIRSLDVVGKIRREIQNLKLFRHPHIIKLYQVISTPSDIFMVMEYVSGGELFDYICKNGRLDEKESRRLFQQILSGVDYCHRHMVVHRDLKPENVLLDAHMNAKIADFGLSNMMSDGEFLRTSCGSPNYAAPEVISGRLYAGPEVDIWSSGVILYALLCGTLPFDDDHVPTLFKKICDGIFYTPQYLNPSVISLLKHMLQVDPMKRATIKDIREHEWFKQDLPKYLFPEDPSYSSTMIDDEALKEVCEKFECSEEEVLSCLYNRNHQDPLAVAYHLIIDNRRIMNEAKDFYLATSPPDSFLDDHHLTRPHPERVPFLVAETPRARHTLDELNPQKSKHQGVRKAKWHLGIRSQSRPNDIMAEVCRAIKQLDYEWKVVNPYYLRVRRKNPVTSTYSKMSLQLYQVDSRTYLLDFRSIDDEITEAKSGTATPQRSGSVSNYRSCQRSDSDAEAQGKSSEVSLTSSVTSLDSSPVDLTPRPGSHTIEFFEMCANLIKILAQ

residual activity [1] [%]	residual activity [2] [%]	residual activity [3] [%]	residual activity [4] [%]	residual activity [5] [%]	residual activity [6] [%]	residual activity [7] [%]	residual activity [8] [%]	residual activity [9] [%]	residual activity [11] [%]	residual activity [12] [%]	residual activity [13] [%]	residual activity [14] [%]	residual activity [15] [%]	residual activity [16] [%]	residual activity [17] [%]	residual activity [18] [%]	residual activity [19] [%]	residual activity [20] [%]	Structure (SMILES)	IC50 [10] [nM]	also measured
28	77	71	96	25	34	90	85	71	70	86	64	36	65	100	80	47	33	31	COc1cc(-c2c[nH]c3ncc(-c4cccc(N)c4)cc23)cc(OC)c1OC	810	residual activity [21]: 100%; residual activity [22]: 100%
78	82	100	100	7	66	84	82	100	73	0.25	63	56	36	96	53	17	76	44	COc1ccc(-c2c[nH]c3ncc(-c4ccc(C(=O)N5CCOCC5)c(N)c4)cc23)cc1OC	2010	IC50 [23]: 9140 nM; residual activity [21]: 89%; residual activity [22]: 94%
81	81	100	3.8	2.2	88	100	85	66	70	0.2	94	81	16	100	35	51	43	82	COc1ccc(-c2cnc3[nH]cc(-c4ccc(OC)c(OC)c4)c3c2)cc1OC	760	IC50 [23]: 142 nM; residual activity [21]: 100%; residual activity [22]: 96%
83	87	93	79	18	78	98	81	71	43	2.4	87	43	21	79	51	54	51	85	COc1ccc(-c2cnc3[nH]cc(-c4ccc(OC)c(OC)c4)c3c2)cc1N	870	IC50 [23]: > 10000 nM; residual activity [21]: 100%; residual activity [22]: 93%
78	86	92	90	1.6	82	95	95	75	68	0.95	64	75	59	91	86	48	40	92	COc1ccc(-c2c[nH]c3ncc(-c4cc(OC)c(OC)c(OC)c4)cc23)cc1OC	910	IC50 [23]: 2750 nM; residual activity [21]: 100%; residual activity [22]: 100%
